# From ChEMBL document CHEMBL2407039 (Eur J Med Chem, 2013)
# pIC50: −log10 of the molar value. Calls of active or inactive are those of the source. No cut-off for these calls is given here.
# Assays:
# [1] = target: Platelet-derived growth factor receptor alpha (Homo sapiens, UniProt P16234); test: Inhibition of PDGFRalpha (unknown origin) using poly (Glu, Tyr)4:1 as substrate by ELISA
# Method in brief: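 ELISA on wells precoated with 2.5 µg/well poly(Glu,Tyr) 4:1. Reaction buffer was 50 mM HEPES pH 7.4, 20 mM MgCl2, 0.1 mM Na3VO4, 1 mM DTT, with 10 µM ATP; the reaction was started by adding kinase and run 1 h at 37 °C. Phosphotyrosine detected with PY99 and HRP anti-mouse IgG, o-phenylenediamine development, read at 490 nm.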
# [2] = Solubility of the compound in PBS buffer at PH 7.4 after 24 hrs by UV-Visible spectrophotometry; format: physicochemical
# [3] = target: T1, Fibroblast growth factor receptor 1 (Homo sapiens, UniProt P11362); test: Inhibition of FGFR1 (unknown origin) using poly (Glu, Tyr)4:1 as substrate by ELISA
# MDA-MB-231 = test: Cytotoxicity against human MDA-MB-231 cells after 72 hrs by sulforhodamine B assay; format: functional, cell-based; settings: MDA-MB-231, 72 h
# Method in brief: (§1)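 Cells seeded and cultured overnight, then treated with increasing compound concentrations for 72 h. Fixed with 10% TCA, stained with sulforhodamine B, dye dissolved in 10 mM Tris-HCl, read at 515 nm. Inhibition taken relative to untreated control. IC50 by the Logit method; triplicate experiments.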
# [4] = Cytotoxicity against human GES-1 cells after 72 hrs by sulforhodamine B assay; format: cell-based; settings: GES1, 72 h; method in brief: as §1
# [5] = target: DNA topoisomerase 2-alpha (Homo sapiens) (UniProt P11388); test: Inhibition of human topoisomerase 2 alpha-mediated decatenation of kinetoplast DNA at 100 uM after 30 mins by agarose gel electrophoresis in presence of ATP relative to control
# Method in brief: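 ATP-dependent decatenation of 0.1 µg kinetoplast DNA by 1 unit of human topo IIα. Incubated 30 min at 37 °C in 50 mM Tris-HCl pH 8.0, 150 mM NaCl, 10 mM MgCl2, 2 mM ATP, 0.5 mM DTT. Gel images quantified by densitometry.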
# A549 = test: Cytotoxicity against human A549 cells after 72 hrs by sulforhodamine B assay; format: functional, cell-based; settings: A549, 72 h; method in brief: as §1
# [6] = target: Platelet-derived growth factor receptor beta (Homo sapiens, UniProt P09619); test: Inhibition of PDGFRbeta (unknown origin) using poly (Glu, Tyr)4:1 as substrate by ELISA
# [7] = target: Vascular endothelial growth factor receptor 2 (Homo sapiens, UniProt P35968); test: Inhibition of KDR (unknown origin) using poly (Glu, Tyr)4:1 as substrate by ELISA
# HL-60 = test: Cytotoxicity against human HL60 cells after 72 hrs by MTT assay; format: functional, cell-based; settings: HL-60, 72 h
# Method in brief: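 HL60 cells were treated with increasing compound concentrations for 72 h. MTT was then added for 4 h. Cells were lysed overnight at 37 °C in 10% SDS–5% isobutanol–12 mM HCl and read at 570 nm. Inhibition taken relative to control. IC50 by the Logit method; triplicate experiments.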
# DNA [8] = test: Binding affinity to calf thymus DNA assessed as intercalation at 20 uM after 2 hrs by circular dichroism spectrophotometry; format: nucleic-acid assay; settings: Bos taurus
# Method in brief: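 Calf thymus DNA (100 µM) was incubated with compound (20 µM) in Tris-HCl buffer for 2 h at 25 °C. CD spectra were then analysed over 230–300 nm.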
# [9] = Cytotoxicity against human LO2 cells after 72 hrs by sulforhodamine B assay; format: cell-based; settings: L02, 72 h; method in brief: as §1
# DNA [10] = test: Binding affinity to calf thymus DNA assessed as intercalation at 10 uM after 1 hr by fluorescence spectrophotometry; format: nucleic-acid assay; settings: Bos taurus
# Method in brief: (§2)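 Fluorescence spectra were recorded at 25 °C. Compound was present at 10 µM with calf thymus DNA at 0–80 µM, in 20 mM Tris-HCl (pH 7.5) containing 1% DMSO.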
# DNA [11] = test: Binding affinity to calf thymus DNA assessed as intercalation after 1 hr by fluorescence spectrophotometric analysis; format: nucleic-acid assay; settings: Bos taurus; method in brief: as §2
# [12] = target: T1, Fibroblast growth factor receptor 1; test: Inhibition of FGFR1 in human HMEC1 cells assessed as reduction of bFGF-induced Erk1/2 phosphorylation at Thr 202/204 at 1.25 to 2.5 uM incubated for 10 hrs prior to bFGF challenge measured after 10 mins by Western blotting analysis; format: cell-based
# Method in brief: (§3)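 HMEC-1 cells were plated at 3 × 10⁵ cells/well and serum-starved 24 h. Cells were exposed to compound (10 h per the results text; methods state 12 h), then stimulated with 50 ng/mL bFGF for 10 min at 37 °C. Whole-cell lysates were run on 10% SDS-PAGE and blotted with antibodies to phospho-FGFR1, phospho-Erk and phospho-AKT, with GAPDH as loading control.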
# Target sequence in this assay (P11362 22-822 limits assumed): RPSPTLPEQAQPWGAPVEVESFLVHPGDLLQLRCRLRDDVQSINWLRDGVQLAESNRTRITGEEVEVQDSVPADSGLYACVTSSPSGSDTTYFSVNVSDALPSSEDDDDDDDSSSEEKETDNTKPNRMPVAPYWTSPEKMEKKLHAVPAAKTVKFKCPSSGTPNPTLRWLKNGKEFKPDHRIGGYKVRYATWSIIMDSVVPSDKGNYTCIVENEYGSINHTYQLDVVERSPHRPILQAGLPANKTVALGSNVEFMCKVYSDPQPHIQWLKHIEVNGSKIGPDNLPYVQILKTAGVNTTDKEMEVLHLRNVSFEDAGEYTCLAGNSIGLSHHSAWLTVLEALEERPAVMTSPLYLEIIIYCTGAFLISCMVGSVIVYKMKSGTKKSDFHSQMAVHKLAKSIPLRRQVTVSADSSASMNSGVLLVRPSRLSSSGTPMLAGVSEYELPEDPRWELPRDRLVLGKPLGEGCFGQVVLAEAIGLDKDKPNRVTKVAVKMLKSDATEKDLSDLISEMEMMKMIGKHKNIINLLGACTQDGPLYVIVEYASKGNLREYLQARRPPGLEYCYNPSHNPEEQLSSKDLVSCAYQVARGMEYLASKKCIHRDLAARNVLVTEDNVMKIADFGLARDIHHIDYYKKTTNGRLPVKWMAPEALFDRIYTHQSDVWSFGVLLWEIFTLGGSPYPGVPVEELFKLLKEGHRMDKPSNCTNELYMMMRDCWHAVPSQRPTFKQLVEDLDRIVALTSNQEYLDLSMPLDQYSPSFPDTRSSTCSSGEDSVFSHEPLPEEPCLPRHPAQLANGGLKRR
# [13] = Antimigratory activity against human HMEC1 cells at 5 uM after 6 hrs by transwell Boyden chamber assay relative to control; format: functional; settings: HMEC-1, 6 h
# Method in brief: (§4)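 HMEC-1 suspension (5 × 10⁵ cells/mL) with compound or control was placed in the upper compartment of a transwell Boyden chamber. The lower compartment held MCDB131 with 20% FBS plus the same compound concentration. After 6 h at 37 °C, migrated cells were quantified by absorbance. Inhibition = [1 − (A compound − A blank)/(A control − A blank)] × 100%; mean ± SD, n = 3.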
# [14] = Antiangiogenic activity in human HMEC1 cells assessed as growth inhibition at 20 uM after 72 hrs by SRB assay; format: functional; settings: HMEC-1, 72 h, read-out: GI
# Method in brief: (§5)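 HMEC-1 cells seeded and cultured overnight, then exposed to graded compound concentrations for 72 h. Cells were fixed with 10% trichloroacetic acid and stained with sulforhodamine B. Dye was dissolved in 10 mM Tris-HCl and read at 515 nm. Inhibition = (1 − A515 treated/A515 control) × 100%.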
# HMEC-1 [15] = test: Antiangiogenic activity in human HMEC1 cells assessed as growth inhibition after 72 hrs by SRB assay; format: functional, cell-based; method in brief: as §5
# [16] = Antiangiogenic activity in human HMEC1 cells assessed as growth inhibition at 40 uM after 72 hrs by SRB assay; format: functional; settings: HMEC-1, 72 h, read-out: GI; method in brief: as §5
# [17] = target: T1, Fibroblast growth factor receptor 1; test: Inhibition of FGFR1 in human HMEC1 cells assessed as reduction of bFGF-induced FGFR1 phosphorylation at Tyr 653/654 at 1.25 to 2.5 uM incubated for 10 hrs prior to bFGF challenge measured after 10 mins by Western blotting analysis; format: cell-based; method in brief: as §3
# Target sequence in this assay (P11362 22-822 limits assumed): as above
# HMEC-1 [18] = test: Antiangiogenic activity in human HMEC1 cells assessed as inhibition of serum-stimulated tube formation after 8 hrs by matrigel assay; format: functional, cell-based
# Method in brief: (§6)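 Matrigel was set in 96-well plates (37 °C, 1 h) and seeded with HMEC-1 at 1 × 10⁵ cells/mL. Cells were cultured 8 h at 37 °C in MCDB131 with 20% FBS containing compound or control. Tubes were counted in five random fields by phase-contrast microscopy. Inhibition = [1 − tubes compound/tubes control] × 100%; mean ± SD, n = 3.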
# [19] = Antiangiogenic activity in human HMEC1 cells assessed as inhibition of serum-stimulated tube formation at 5 uM after 8 hrs by matrigel assay relative to control; format: functional; settings: HMEC-1, 8 h; method in brief: as §6
# [20] = Antiangiogenic activity in human HMEC1 cells assessed as inhibition of serum-stimulated tube formation at 10 uM after 8 hrs by matrigel assay relative to control; format: functional; settings: HMEC-1, 8 h; method in brief: as §6
# [21] = target: T1, Fibroblast growth factor receptor 1; test: Inhibition of FGFR1 in human HMEC1 cells assessed as reduction of bFGF-induced AKT phosphorylation at Ser 473 at 1.25 to 5 uM incubated for 10 hrs prior to bFGF challenge measured after 10 mins by Western blotting analysis; format: cell-based; method in brief: as §3
# Target sequence in this assay (P11362 22-822 limits assumed): as above
# HMEC-1 [22] = test: Antiangiogenic activity in human HMEC1 cells assessed as growth inhibition at <= 10 uM after 72 hrs by SRB assay; format: functional, cell-based; method in brief: as §5
# [23] = Antimigratory activity against human HMEC1 cells at 10 uM after 6 hrs by transwell Boyden chamber assay relative to control; format: functional; settings: HMEC-1, 6 h; method in brief: as §4
# HMEC-1 [24] = test: Antimigratory activity against human HMEC1 cells after 6 hrs by transwell Boyden chamber assay; format: functional, cell-based; method in brief: as §4
# [25] = target: T1, Fibroblast growth factor receptor 1; test: Inhibition of FGFR1 in human HMEC1 cells assessed as inhibition of bFGF-induced FGFR1 phosphorylation at Tyr 653/654 incubated for 10 hrs prior to bFGF challenge measured after 10 mins by Western blotting analysis; format: cell-based; method in brief: as §3
# Target sequence in this assay (P11362 22-822 limits assumed): as above
# Chain of Vascular endothelial growth factor receptor 2 (P35968 whole entry): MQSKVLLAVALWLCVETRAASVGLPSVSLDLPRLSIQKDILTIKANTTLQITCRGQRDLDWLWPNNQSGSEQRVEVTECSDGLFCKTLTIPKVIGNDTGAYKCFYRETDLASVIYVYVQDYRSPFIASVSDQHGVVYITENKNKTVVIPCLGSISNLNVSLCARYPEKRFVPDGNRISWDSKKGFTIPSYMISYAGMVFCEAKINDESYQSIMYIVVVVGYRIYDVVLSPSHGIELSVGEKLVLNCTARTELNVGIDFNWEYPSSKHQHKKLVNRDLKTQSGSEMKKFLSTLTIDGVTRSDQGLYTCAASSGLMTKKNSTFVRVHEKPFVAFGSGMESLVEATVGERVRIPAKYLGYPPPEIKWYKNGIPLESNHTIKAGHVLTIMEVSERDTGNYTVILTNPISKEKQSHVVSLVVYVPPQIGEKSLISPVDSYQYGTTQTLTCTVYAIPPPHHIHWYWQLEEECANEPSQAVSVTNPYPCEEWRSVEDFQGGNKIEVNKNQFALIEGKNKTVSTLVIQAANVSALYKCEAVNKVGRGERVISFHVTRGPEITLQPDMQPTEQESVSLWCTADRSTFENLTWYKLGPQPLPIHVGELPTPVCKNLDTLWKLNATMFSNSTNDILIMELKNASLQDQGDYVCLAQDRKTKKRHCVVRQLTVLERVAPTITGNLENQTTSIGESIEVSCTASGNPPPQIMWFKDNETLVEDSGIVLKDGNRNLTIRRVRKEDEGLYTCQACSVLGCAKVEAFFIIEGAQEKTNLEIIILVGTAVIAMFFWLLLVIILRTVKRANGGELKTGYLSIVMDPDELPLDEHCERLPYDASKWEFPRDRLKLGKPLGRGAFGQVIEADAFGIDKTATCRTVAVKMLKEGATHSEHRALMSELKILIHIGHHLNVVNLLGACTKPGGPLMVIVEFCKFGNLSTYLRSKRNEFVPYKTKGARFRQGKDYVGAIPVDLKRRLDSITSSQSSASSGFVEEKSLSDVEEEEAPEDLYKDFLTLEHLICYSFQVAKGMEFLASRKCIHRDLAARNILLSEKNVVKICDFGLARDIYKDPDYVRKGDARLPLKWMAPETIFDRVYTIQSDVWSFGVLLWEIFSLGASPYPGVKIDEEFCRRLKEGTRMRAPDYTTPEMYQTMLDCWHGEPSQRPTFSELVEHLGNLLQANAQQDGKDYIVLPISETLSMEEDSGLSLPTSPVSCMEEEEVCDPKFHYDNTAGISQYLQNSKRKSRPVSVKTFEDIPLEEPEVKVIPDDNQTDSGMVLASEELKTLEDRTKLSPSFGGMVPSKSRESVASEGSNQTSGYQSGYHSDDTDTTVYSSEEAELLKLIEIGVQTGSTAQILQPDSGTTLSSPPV
# Chain of Platelet-derived growth factor receptor alpha (P16234 whole entry): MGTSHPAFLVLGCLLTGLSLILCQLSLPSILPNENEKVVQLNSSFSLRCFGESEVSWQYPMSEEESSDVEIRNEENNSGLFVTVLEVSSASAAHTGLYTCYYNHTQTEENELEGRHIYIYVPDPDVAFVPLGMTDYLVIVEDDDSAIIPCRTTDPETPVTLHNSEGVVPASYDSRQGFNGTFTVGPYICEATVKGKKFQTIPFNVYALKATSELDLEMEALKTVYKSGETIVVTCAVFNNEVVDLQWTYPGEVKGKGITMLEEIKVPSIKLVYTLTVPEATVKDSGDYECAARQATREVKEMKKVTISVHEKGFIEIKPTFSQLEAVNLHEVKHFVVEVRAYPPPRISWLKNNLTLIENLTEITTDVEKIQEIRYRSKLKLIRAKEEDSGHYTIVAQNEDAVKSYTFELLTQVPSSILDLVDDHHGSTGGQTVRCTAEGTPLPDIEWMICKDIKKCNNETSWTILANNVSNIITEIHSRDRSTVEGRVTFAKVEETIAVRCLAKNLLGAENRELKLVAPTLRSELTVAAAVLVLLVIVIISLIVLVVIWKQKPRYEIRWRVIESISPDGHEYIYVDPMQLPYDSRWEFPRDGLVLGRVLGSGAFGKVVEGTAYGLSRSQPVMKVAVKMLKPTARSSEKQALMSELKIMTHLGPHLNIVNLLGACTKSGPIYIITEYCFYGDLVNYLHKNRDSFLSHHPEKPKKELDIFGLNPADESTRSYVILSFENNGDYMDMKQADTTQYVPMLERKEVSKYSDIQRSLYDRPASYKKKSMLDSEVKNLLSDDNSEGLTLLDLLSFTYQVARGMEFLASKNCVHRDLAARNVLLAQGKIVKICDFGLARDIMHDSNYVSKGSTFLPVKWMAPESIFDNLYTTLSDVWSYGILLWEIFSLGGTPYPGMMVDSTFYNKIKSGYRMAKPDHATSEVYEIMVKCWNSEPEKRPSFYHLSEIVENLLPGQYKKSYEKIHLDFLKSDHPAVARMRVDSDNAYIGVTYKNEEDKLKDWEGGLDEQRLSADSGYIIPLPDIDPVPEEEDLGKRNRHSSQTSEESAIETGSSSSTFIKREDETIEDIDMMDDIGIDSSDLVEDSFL
# Chain of Platelet-derived growth factor receptor beta (P09619 whole entry): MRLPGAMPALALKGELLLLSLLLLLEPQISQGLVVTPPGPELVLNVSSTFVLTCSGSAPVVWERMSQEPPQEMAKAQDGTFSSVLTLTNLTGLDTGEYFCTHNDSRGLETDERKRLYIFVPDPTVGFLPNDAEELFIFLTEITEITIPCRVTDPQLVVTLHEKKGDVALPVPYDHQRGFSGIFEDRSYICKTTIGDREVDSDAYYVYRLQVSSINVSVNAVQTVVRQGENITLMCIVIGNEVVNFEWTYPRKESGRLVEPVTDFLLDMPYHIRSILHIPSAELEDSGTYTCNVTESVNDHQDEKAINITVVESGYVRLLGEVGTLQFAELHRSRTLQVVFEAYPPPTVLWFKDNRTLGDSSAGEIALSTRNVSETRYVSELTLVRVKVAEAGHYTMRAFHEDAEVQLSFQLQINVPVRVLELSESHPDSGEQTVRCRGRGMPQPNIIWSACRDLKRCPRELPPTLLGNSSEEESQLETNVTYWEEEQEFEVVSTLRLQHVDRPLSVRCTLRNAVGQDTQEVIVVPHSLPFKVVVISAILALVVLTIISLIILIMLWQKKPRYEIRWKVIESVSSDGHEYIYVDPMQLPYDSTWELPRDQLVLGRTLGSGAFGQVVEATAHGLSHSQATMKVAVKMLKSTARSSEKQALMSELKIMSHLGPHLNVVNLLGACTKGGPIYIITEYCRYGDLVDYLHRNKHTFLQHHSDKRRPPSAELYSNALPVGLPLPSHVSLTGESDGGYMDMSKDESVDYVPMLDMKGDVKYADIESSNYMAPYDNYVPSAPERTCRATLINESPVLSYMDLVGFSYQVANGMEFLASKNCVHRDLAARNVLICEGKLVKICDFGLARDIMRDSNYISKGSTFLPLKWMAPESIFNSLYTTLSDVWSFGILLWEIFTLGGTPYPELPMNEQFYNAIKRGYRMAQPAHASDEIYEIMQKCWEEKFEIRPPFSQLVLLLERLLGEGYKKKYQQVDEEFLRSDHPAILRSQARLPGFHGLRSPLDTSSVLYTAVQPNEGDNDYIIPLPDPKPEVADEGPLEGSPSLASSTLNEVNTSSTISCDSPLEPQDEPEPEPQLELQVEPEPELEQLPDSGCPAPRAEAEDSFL
SMILES,pIC50 [1],solubility at 24 h [2],pIC50 [3],inhibition [5],pIC50 [6],pIC50 [7],Activity (DNA [8]),Activity (DNA [10]),pIC50 (MDA-MB-231),pIC50 [4],pIC50 (A549),pIC50 (HL-60),pIC50 [9],further results
CCCCCCCCCCCCCCCCN1C(=O)c2cccc3c(NCCNCCN(C)C)ccc(c23)C1=O,< 4.30,16 µM,< 4.00,97.3%,< 4.30,< 4.00,inactive,inactive,4.75,< 4.30,4.50,4.61,< 4.30,–
CN(C)CCN1C(=O)c2cccc3cc(N)cc(c23)C1=O [AMONAFIDE],–,–,–,97.5%,–,–,–,inactive,5.36,4.67,5.49,6.05,4.86,Kb (DNA [11]): 2.1 ×10⁵ /M
CN(C)CCNCCNc1ccc2c3c(cccc13)C(=O)N(C)C2=O,< 4.00,78400 µM,< 4.00,97.1%,< 4.00,< 4.00,inactive,inactive,5.10,< 4.30,4.61,5.11,4.87,Kb (DNA [11]): 1.3 ×10⁵ /M
CCCCN1C(=O)c2cccc3c(NCCNCCN(C)C)ccc(c23)C1=O,< 4.00,15400 µM,< 4.00,90.2%,< 4.00,< 4.00,inactive,–,4.98,< 4.30,4.67,5.24,< 4.30,–

# More lines, main results first:
pIC50 [1],solubility at 24 h [2],pIC50 [3],inhibition [5],pIC50 [6],pIC50 [7],Activity (DNA [8]),Activity (DNA [10]),SMILES,pIC50 (MDA-MB-231),pIC50 [4],pIC50 (A549),pIC50 (HL-60),pIC50 [9],further results
< 4.00,46700 µM,< 4.00,86.7%,< 4.00,< 4.00,inactive,–,CCN1C(=O)c2cccc3c(NCCNCCN(C)C)ccc(c23)C1=O,4.61,< 4.30,4.50,4.77,< 4.30,–
< 4.00,430 µM,< 4.00,94.3%,< 4.00,< 4.00,inactive,–,CCCCCCN1C(=O)c2cccc3c(NCCNCCN(C)C)ccc(c23)C1=O,5.21,4.34,5.01,5.82,< 4.30,–
< 4.00,264 µM,4.74,99.8%,< 4.30,4.31,inactive,inactive,CCCCCCCCN1C(=O)c2cccc3c(NCCNCCN(C)C)ccc(c23)C1=O,5.07,< 4.30,5.11,5.68,< 4.30,inhibition [12]: Active; inhibition at 5 µM [13]: 55%; inhibition of growth at 20 µM [14]: 68%; growth inhibition (GI) (HMEC-1 [15]): Dose-dependent effect; inhibition of growth at 40 µM [16]: 99%; inhibition [17]: Active; inhibition (HMEC-1 [18]): Dose-dependent effect; inhibition at 5 µM [19]: 30%; inhibition at 10 µM [20]: 70%; inhibition [21]: Active; growth inhibition (GI) (HMEC-1 [22]): inactive; inhibition at 10 µM [23]: 70%; inhibition (HMEC-1 [24]): Dose-dependent effect; inhibition [25]: Dose-dependent effect
4.58,63 µM,4.54,96.6%,< 4.30,4.56,inactive,–,CCCCCCCCCCCCN1C(=O)c2cccc3c(NCCNCCN(C)C)ccc(c23)C1=O,5.18,< 4.30,4.72,5.74,< 4.30,–
